The source of these data is ChEMBL document CHEMBL3297739 (J Med Chem, 2014).

In data set [1] the target is T1, Farnesyl pyrophosphate synthase (Homo sapiens) (UniProt P14324).
T1 sequence (whole entry): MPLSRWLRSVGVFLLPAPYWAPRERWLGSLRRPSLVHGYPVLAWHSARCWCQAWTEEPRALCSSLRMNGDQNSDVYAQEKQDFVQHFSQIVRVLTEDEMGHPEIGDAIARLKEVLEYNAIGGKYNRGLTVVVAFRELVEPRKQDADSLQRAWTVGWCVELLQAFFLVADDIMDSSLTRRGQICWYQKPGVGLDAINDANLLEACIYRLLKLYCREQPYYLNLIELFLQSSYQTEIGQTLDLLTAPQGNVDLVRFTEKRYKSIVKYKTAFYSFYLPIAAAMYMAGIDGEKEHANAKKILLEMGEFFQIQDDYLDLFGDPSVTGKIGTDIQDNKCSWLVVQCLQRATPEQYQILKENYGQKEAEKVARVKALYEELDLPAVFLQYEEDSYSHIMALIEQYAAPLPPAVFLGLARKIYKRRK
The experiment in a line: Allosteric inhibition of human recombinant FPPS using GPP and [3H]IPP as substrate at 20 uM incubated with enzyme for 10 mins prior to substrate addition by liquid scintillation counting analysis.

The target of data set [2] is T2, Farnesyl pyrophosphate synthase (Homo sapiens, UniProt P14324).
T2 sequence (P14324 whole entry): T1 sequence (whole entry)
The experiment in a line: Allosteric inhibition of human recombinant FPPS using GPP and [3H]IPP as substrate incubated with enzyme for 10 mins prior to substrate addition by liquid scintillation counting analysis.

For data set [3], the target named is T2, Farnesyl pyrophosphate synthase. The experiment in a line: Binding affinity to human FPPS by […] in absence of Mg2+ ions. A digest of the protocol: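 ITC at 30 °C. One 1 μL ligand injection was followed by 18 injections of 2 μL. Heats of dilution from control titrations were subtracted.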
A short description of data set [4]: Dissociation constant, pKa of P(O)O-OH group of compound. In kind it is physicochemical.
Data set [5] in a line: Cytotoxicity against human SH-SY5Y cells assessed as LDH release after 48 hrs (reference value: 0%). In kind it is cell-based. In outline: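 SH-SY5Y neuroblastoma cells were grown in serum for 5 days, then exposed to inhibitor (1–500 nM range). LDH activity in the medium was measured with a commercial kit. Values are % activity relative to untreated cells, which were set to 0%.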
On the technique in general: LDH leaks from cells whose membrane has failed.

By inhibition is commonly meant the relative decrease from the control value, in per cent. For orientation: IC50 means the concentration needed to halve the response being measured. As to `Cc1ccc(-c2cc3c(NCC(=O)O)ncnc3s2)cc1`, the inhibition in data set [1] worked out at 27%. Also, the IC50 in data set [2] was > 20 µM.
As to `O=P(O)(O)C(Cc1cccnc1)P(=O)(O)O`, the IC50 in data set [2] was 0.033 µM.
By Kd is commonly meant the concentration at which binding is half-saturated. Low values mean a tighter complex, high ones a looser complex. The pKa is the pH at which an ionisable group is half protonated. Compound `Cc1ccc(-c2cc3c(NCP(=O)(O)O)ncnc3s2)cc1` showed a Kd in data set [3] of 9.2 µM. This compound also returned a pKa in data set [4] of 6.8.
In the case of `Cc1ccc(-c2cc3c(CCP(=O)(O)O)ncnc3s2)cc1`, the IC50 in data set [2] amounted to 26 µM. The pKa in data set [4] turned out to be 7.7.
As to `O=C(O)Cn1c(C(=O)O)cc2ccc3ccccc3c21`, the Activity in data set [5] is given as 3%.
As for `Cc1ccc(-c2cc3c(NC(c4ccccc4)P(=O)(O)O)ncnc3s2)cc1Cl` (centres undefined), the Activity in data set [5] is recorded as -7%. In addition, in data set [2], the IC50 turned out to be 1.2 µM.
For `O.O=P(O)(O)C(O)(Cn1ccnc1)P(=O)(O)O` [ZOLEDRONIC ACID], the Activity in data set [5] turned out to be 60%.
With `O=P(O)(O)C(Nc1ncnc2sc(-c3ccc(OC4CC4)cc3)cc12)P(=O)(O)O`, in data set [5], the Activity is -1%.
Still for that read-out and setting: in the case of `O=P(O)(O)C(O)(Cc1cccnc1)P(=O)(O)O` [RISEDRONIC ACID] it was 60%.
For `Cc1ccc(-c2cc3c(NCCP(=O)(O)O)ncnc3s2)cc1`, the inhibition in data set [1] was determined as 40%. In addition, the IC50 in data set [2] is > 20 µM.
As for `Cc1ccc(-c2cc3c(NC(P(=O)(O)O)P(=O)(O)O)ncnc3s2)cc1`, in data set [3], binding was characterised by a dissociation constant (Kd) of 56 µM.
With `Cc1ccc(-c2cc3c(NCP(=O)(O)O)ncnc3s2)cc1Cl`, in data set [2], the IC50 was 3.3 µM.
Still for that read-out and setting: in the case of `O=P(O)(O)CCc1cccnc1` it was > 800 µM.
In the case of `O=P(O)(O)C(Nc1cncc(-c2ccc(OC3CC3)cc2)c1)P(=O)(O)O`, the Activity in data set [5] is given as 0%.
